From ChEMBL document CHEMBL4118073, “Evaluation of the antidepressant therapeutic potential of isocyanine and pseudoisocyanine analogues of the organic cation decynium-22” (Eur J Med Chem, 2017) come the findings set out here.

In general, IC50 refers to the point on the concentration scale where inhibition reaches its midpoint.

Data set [1] addresses T1, Alpha-1 adrenergic receptor (Mus musculus, UniProt P97714+P97717+P97718).
T1 sequence (P97714 whole entry): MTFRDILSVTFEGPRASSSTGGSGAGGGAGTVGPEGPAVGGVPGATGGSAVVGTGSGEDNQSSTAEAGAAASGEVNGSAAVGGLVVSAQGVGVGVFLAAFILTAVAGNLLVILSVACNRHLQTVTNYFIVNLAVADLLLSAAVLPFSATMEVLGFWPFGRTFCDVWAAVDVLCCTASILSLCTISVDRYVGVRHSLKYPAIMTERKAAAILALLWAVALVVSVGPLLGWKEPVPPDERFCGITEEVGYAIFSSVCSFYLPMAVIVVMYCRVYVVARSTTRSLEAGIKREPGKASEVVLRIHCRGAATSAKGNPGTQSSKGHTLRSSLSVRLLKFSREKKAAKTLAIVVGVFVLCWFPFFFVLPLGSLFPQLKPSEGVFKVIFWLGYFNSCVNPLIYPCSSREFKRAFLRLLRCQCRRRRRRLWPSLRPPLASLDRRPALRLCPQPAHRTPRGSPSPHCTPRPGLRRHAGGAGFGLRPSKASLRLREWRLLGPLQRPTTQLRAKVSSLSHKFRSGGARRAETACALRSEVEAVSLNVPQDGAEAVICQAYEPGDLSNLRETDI
T1 sequence (P97717 whole entry): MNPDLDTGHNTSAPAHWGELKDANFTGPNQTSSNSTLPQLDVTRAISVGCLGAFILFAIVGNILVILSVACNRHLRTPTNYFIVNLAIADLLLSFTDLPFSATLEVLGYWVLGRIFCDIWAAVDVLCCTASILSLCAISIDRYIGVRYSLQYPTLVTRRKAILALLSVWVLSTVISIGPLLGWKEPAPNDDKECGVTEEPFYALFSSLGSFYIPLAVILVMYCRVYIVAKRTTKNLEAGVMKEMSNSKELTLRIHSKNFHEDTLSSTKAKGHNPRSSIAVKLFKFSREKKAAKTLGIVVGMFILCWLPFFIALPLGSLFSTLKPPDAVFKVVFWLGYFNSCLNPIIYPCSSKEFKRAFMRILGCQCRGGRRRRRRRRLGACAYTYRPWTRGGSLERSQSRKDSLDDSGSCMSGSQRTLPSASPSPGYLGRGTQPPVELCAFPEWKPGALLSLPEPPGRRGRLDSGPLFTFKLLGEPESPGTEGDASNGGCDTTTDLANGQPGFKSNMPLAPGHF
T1 sequence (P97718 whole entry): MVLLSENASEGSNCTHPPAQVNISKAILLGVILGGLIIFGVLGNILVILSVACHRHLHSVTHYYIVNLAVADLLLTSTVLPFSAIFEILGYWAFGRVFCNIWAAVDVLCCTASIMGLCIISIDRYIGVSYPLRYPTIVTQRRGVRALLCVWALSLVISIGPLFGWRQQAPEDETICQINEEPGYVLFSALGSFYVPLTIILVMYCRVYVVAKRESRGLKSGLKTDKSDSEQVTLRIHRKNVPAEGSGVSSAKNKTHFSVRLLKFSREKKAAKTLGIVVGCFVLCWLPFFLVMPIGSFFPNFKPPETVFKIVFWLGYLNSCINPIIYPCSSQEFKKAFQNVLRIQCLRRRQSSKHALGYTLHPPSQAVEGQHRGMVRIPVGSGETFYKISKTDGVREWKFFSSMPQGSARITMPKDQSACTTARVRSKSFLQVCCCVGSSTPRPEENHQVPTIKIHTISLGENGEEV
Put plainly: Displacement of [3H]prazosin from alpha1 adrenoceptor in C57BL/6 mouse hippocampal homogenates after 40 mins by liquid scintillation counting method. An outline of the steps: (§1)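 Mouse hippocampal homogenate incubated with 1.5 nM [³H]prazosin and competing ligand across a concentration series. Bound radioligand was expressed as displacement relative to control. IC₅₀ was obtained from non-linear regression fitting of concentration-effect curves, and curve fits were compared with tamsulosin.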
(Displacement assays read how much labelled ligand stays bound in the presence of the test substance.)

Data set [2] concerns the target T2, alpha1 adrenoceptor (Mus musculus, UniProt P97714+P97717+P97718).
T2 sequence (P97714 whole entry): T1 sequence (P97714 whole entry)
T2 sequence (P97717 whole entry): T1 sequence (P97717 whole entry)
T2 sequence (P97718 whole entry): T1 sequence (P97718 whole entry)
The data set is described as follows: Displacement of [3H]prazosin from alpha1 adrenoceptor in C57BL/6 mouse hippocampal homogenates assessed as remaining receptor bound [3H]prazosin levels at 0.0001 uM after 40 mins by liquid scintillation counting method relative to control. The following applies: probe [3H]prazosin, read-out: Activity. An outline of the steps: as §1

Data set [3] addresses T2, alpha1 adrenoceptor. Put plainly: Displacement of [3H]prazosin from alpha1 adrenoceptor in C57BL/6 mouse hippocampal homogenates assessed as remaining receptor bound [3H]prazosin levels at 0.001 uM after 40 mins by liquid scintillation counting method relative to control. The following applies: probe [3H]prazosin, read-out: Activity. A digest of the protocol: as §1
Data set [4] addresses T2, alpha1 adrenoceptor. The data set is described as follows: Displacement of [3H]prazosin from alpha1 adrenoceptor in C57BL/6 mouse hippocampal homogenates assessed as remaining receptor bound [3H]prazosin levels at 0.003 uM after 40 mins by liquid scintillation counting method relative to control. The following applies: probe [3H]prazosin, read-out: Activity. An outline of the steps: as §1

Data set [5] concerns the target T2, alpha1 adrenoceptor. The data set is described as follows: Displacement of [3H]prazosin from alpha1 adrenoceptor in C57BL/6 mouse hippocampal homogenates assessed as remaining receptor bound [3H]prazosin levels at 0.01 uM after 40 mins by liquid scintillation counting method relative to control. The following applies: probe [3H]prazosin, read-out: Activity. An outline of the steps: as §1

The target of data set [6] is T2, alpha1 adrenoceptor. The data set is described as follows: Displacement of [3H]prazosin from alpha1 adrenoceptor in C57BL/6 mouse hippocampal homogenates assessed as remaining receptor bound [3H]prazosin levels at 0.03 uM after 40 mins by liquid scintillation counting method relative to control. The following applies: probe [3H]prazosin, read-out: Activity. A digest of the protocol:
as §1

Data set [7] concerns the target T2, alpha1 adrenoceptor. The data set is described as follows: Displacement of [3H]prazosin from alpha1 adrenoceptor in C57BL/6 mouse hippocampal homogenates assessed as remaining receptor bound [3H]prazosin levels at 0.1 uM after 40 mins by liquid scintillation counting method relative to control. The following applies: probe [3H]prazosin, read-out: Activity. A digest of the protocol:
as §1

Data set [8] concerns the target T2, alpha1 adrenoceptor. The data set is described as follows: Displacement of [3H]prazosin from alpha1 adrenoceptor in C57BL/6 mouse hippocampal homogenates assessed as remaining receptor bound [3H]prazosin levels at 0.3 uM after 40 mins by liquid scintillation counting method relative to control. Particulars: probe [3H]prazosin, read-out: Activity. An outline of the steps: as §1

The target of data set [9] is T2, alpha1 adrenoceptor. Put plainly: Displacement of [3H]prazosin from alpha1 adrenoceptor in C57BL/6 mouse hippocampal homogenates assessed as remaining receptor bound [3H]prazosin levels at 1 uM after 40 mins by liquid scintillation counting method relative to control. Particulars: probe [3H]prazosin, read-out: Activity. An outline of the steps: as §1
Data set [10] has as its target T2, alpha1 adrenoceptor. Put plainly: Displacement of [3H]prazosin from alpha1 adrenoceptor in C57BL/6 mouse hippocampal homogenates assessed as remaining receptor bound [3H]prazosin levels at 3 uM after 40 mins by liquid scintillation counting method relative to control. Particulars: probe [3H]prazosin, read-out: Activity. An outline of the steps:
as §1

Data set [11] has as its target T2, alpha1 adrenoceptor. Put plainly: Displacement of [3H]prazosin from alpha1 adrenoceptor in C57BL/6 mouse hippocampal homogenates assessed as remaining receptor bound [3H]prazosin levels at 10 uM after 40 mins by liquid scintillation counting method relative to control. Particulars: probe [3H]prazosin, read-out: Activity. A digest of the protocol:
as §1

Data set [12] has as its target T2, alpha1 adrenoceptor. The data set is described as follows: Displacement of [3H]prazosin from alpha1 adrenoceptor in C57BL/6 mouse hippocampal homogenates assessed as remaining receptor bound [3H]prazosin levels at 30 uM after 40 mins by liquid scintillation counting method relative to control. Particulars: probe [3H]prazosin, read-out: Activity. An outline of the steps:
as §1

The target of data set [13] is T2, alpha1 adrenoceptor. Put plainly: Displacement of [3H]prazosin from alpha1 adrenoceptor in C57BL/6 mouse hippocampal homogenates assessed as remaining receptor bound [3H]prazosin levels at 100 uM after 40 mins by liquid scintillation counting method relative to control. Particulars: probe [3H]prazosin, read-out: Activity. A digest of the protocol: as §1
In data set [14] the test system is Mus musculus. Put plainly: Anti-depressant-like activity in mouse assessed as time spent immobile at 0.1 mg/kg, ip administered 60 mins prior to testing measured for 6 mins by tail suspension test (reference value: 186.9 +/- 13.2 secs). Format: functional.
For data set [15], the system named is Mus musculus. Put plainly: Anti-depressant-like activity in mouse assessed as time spent immobile at 1 mg/kg, ip administered 60 mins prior to testing measured for 6 mins by tail suspension test (reference value: 186.9 +/- 13.2 secs). Format: functional.
Data set [16] relates to Mus musculus. Put plainly: Anti-depressant-like activity in mouse assessed as time spent immobile at 3.2 mg/kg, ip administered 60 mins prior to testing measured for 6 mins by tail suspension test (reference value: 186.9 +/- 13.2 secs). It is filed as functional.
Data set [17] concerns Mus musculus. Put plainly: Toxicity in mouse assessed as suppression of locomotion at 1 mg/kg, ip measured for 5 mins. Format: organism-based. The following applies: in vivo.
In data set [18] the test system is Mus musculus. The data set is described as follows: Toxicity in mouse assessed as suppression of locomotion at 10 mg/kg, ip measured for 5 mins. Format: organism-based. Particulars: in vivo.
In data set [19] the test system is Mus musculus. The data set is described as follows: Toxicity in mouse assessed as suppression of locomotion at 0.1 mg/kg, ip measured for 5 mins. Format: organism-based. The following applies: in vivo.

As for `CCN1/C(=C/c2ccc3cc(I)ccc3[n+]2CC)C=Cc2ccccc21.[I-]`, the IC50 in data set [1] was 711 nM. Moreover, in data set [2], the activity at 40 min, 0.0001 µM was determined as 100%. Further, the activity at 40 min, 0.001 µM in [3] was 111%. Besides, the activity at 40 min, 0.003 µM in data set [4] came to 130%. Also, in data set [5], the activity at 40 min, 0.01 µM was determined as 98.3%. Moreover, the activity at 40 min, 0.03 µM in [6] amounted to 119%. Besides, in [7], the activity at 40 min, 0.1 µM amounted to 96%. Also, in [8], the activity at 40 min, 0.3 µM came to 94%. In [9], the activity at 40 min, 1 µM is 39.3%. Further, the activity at 40 min, 3 µM in data set [10] was 52%. Moreover, in data set [11], the activity at 40 min, 10 µM is -2.8%. The activity at 40 min, 30 µM in [12] was -3%. In [13], the activity at 40 min, 100 µM stood at 12.3%. For the same compound, the Time was 183 s in data set [14], 184.5 s in [15] and 167.6 s in data set [16]. Also, the Activity entry in [17], in data set [18] and in [19] was “Non-Toxic” each time.
